Source: ChEMBL document CHEMBL4270616, “Asymmetrical meta-methoxylated diarylpentanoids: Rational design, synthesis and anti-cancer evaluation in-vitro” (Eur J Med Chem, 2018)

Key:
A549 [1] = assay: Cytotoxicity against human A549 cells after 72 hrs by MTT assay; format: functional, cell-based; conditions: A549, 72 h
In short: (§1)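 Tumour lines kept in DMEM with 10% FBS and 1% penicillin/streptomycin at 37°C, 5% CO2. Seeded at 1500-5000 cells/well by doubling time and size, 24 h, then compound in DMSO-containing medium (final DMSO 0.1%) for 72 h. MTT (5 mg/mL) 4 h at 37°C, DMSO solubilisation, absorbance at 570 nm.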

HT-1080 [2] = assay: Cytotoxicity against human HT1080 cells after 72 hrs by MTT assay; format: functional, cell-based; conditions: HT-1080, 72 h; in short: as §1
[3] = Cytotoxicity against human EJ28 cells after 72 hrs by MTT assay; format: functional, cell-based; conditions: EJ-28, 72 h; in short: as §1
MCF7 [4] = assay: Cytotoxicity against human MCF7 cells after 72 hrs by MTT assay; format: functional, cell-based; conditions: MCF7, 72 h; in short: as §1
HT-1080 [5] = assay: Cytotoxicity against human HT1080 cells assessed as inhibition of cell proliferation at 20 uM after 72 hrs by MTT assay relative to control; format: functional; conditions: HT-1080, 72 h
In short: (§2)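 Single-concentration screen at 20 μM with 72 h exposure in DMEM with 10% FBS, final DMSO 0.1%. Read-out was MTT (5 mg/mL, 4 h, 37°C), DMSO solubilisation and absorbance at 570 nm, expressed as percent inhibition. Lines reaching a threshold percentage went on to IC50 determination.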

[6] = Cytotoxicity against human EJ28 cells assessed as inhibition of cell proliferation at 20 uM after 72 hrs by MTT assay relative to control; format: functional; conditions: EJ-28, 72 h; in short: as §2
MCF7 [7] = assay: Cytotoxicity against human MCF7 cells assessed as inhibition of cell proliferation at 20 uM after 72 hrs by MTT assay relative to control; format: functional; conditions: MCF7, 72 h; in short: as §2
NHDF = assay: Cytotoxicity against NHDF after 72 hrs by MTT assay; format: cell-based; conditions: Homo sapiens
In short: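 NHDF grown in DMEM with 5% FBS at 37°C, 5% CO2. Seeded at 1500-5000 cells/well, 24 h, then compound added in DMSO-containing medium (final DMSO 0.1%) for 72 h. MTT (5 mg/mL in medium) added for 4 h at 37°C, formazan dissolved in DMSO, absorbance read at 570 nm.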

SW-620 [8] = assay: Cytotoxicity against human SW620 cells assessed as inhibition of cell proliferation at 20 uM after 72 hrs by MTT assay relative to control; format: functional; conditions: SW-620, 72 h; in short: as §2
A549 [9] = assay: Cytotoxicity against human A549 cells assessed as inhibition of cell proliferation at 20 uM after 72 hrs by MTT assay relative to control; format: functional; conditions: A549, 72 h; in short: as §2
SW-620 [10] = assay: Cytotoxicity against human SW620 cells after 72 hrs by MTT assay; format: functional, cell-based; conditions: SW-620, 72 h; in short: as §1

Row | SMILES | IC50 (A549 [1]) [µM] | IC50 (HT-1080 [2]) [µM] | IC50 [3] [µM] | IC50 (MCF7 [4]) [µM] | inhibition at 20 µM (HT-1080 [5]) [%] | inhibition at 20 µM [6] [%] | inhibition at 20 µM (MCF7 [7]) [%] | IC50 (NHDF) [µM] | inhibition at 20 µM (SW-620 [8]) [%] | inhibition at 20 µM (A549 [9]) [%] | IC50 (SW-620 [10]) [µM]
1 | COc1ccc(/C=C2\CCC/C(=C\c3cccc(Cl)c3)C2=O)cc1OC | 11 | 4.9 | 5.4 | 6 | > 50 | > 50 | > 50 | 11.9 | > 50 | > 50 | 5.1
2 | COc1ccc(/C=C2\CCC/C(=C\c3cccc(OC)c3OC)C2=O)cc1OC | 14.4 | 6.4 | 6.6 | 6.5 | > 50 | > 50 | > 50 | 14.9 | > 50 | > 50 | 6.4
3 | COc1cccc(/C=C2\CCC/C(=C\c3cccc(OC)c3OC)C2=O)c1 | 16.4 | 9.9 | 10 | 5.9 | > 50 | > 50 | > 50 | 16.4 | > 50 | > 50 | 7
4 | COc1ccc(/C=C2\CCC/C(=C\c3ccc(O)cc3)C2=O)cc1OC | > 20 | 16.8 | 16.6 | 17 | > 50 | > 50 | > 50 | 26.1 | > 50 | > 50 | 7.7
5 | COc1ccc(/C=C2\CCC/C(=C\c3cccc(Br)c3)C2=O)cc1OC | 12.8 | 5.2 | 4.9 | 5.3 | > 50 | > 50 | > 50 | 12.4 | > 50 | > 50 | 4.2
6 | COc1cccc(/C=C2\CCC/C(=C\c3ccc(O)c(O)c3)C2=O)c1OC | > 20 | 4.7 | 6.4 | 4.7 | > 50 | > 50 | > 50 | 17.9 | > 50 | > 50 | 6.3
7 | COc1cc(/C=C/C(=O)CC(=O)/C=C/c2ccc(O)c(OC)c2)ccc1O [CURCUMIN] | 17.9 | 13.1 | 10.5 | 9.8 | – | – | – | 24.1 | – | – | 14
8 | COc1cccc(/C=C2\CCC/C(=C\c3ccc(O)c(Cl)c3)C2=O)c1OC | > 20 | 14.3 | 18.3 | 16.4 | > 50 | > 50 | > 50 | 39.5 | > 50 | > 50 | 16.8
9 | COc1cc(/C=C2\CCC/C(=C\c3cccc(OC)c3OC)C2=O)cc(OC)c1 | 10.2 | 4.5 | 3.6 | 1.7 | > 50 | > 50 | > 50 | 13.1 | > 50 | > 50 | 3.8
10 | COc1ccc(/C=C2\CCC/C(=C\c3ccc(Br)cc3)C2=O)cc1OC | 16 | 4.3 | 7.1 | 6.9 | > 50 | > 50 | > 50 | 13.1 | > 50 | > 50 | 5.2
11 | COc1ccccc1/C=C1\CCC/C(=C\c2ccc(OC)c(OC)c2)C1=O | > 20 | 8.1 | 8.1 | 8 | > 50 | > 50 | > 50 | 18.1 | > 50 | > 50 | 7.8
12 | COc1cccc(/C=C2\CCC/C(=C\c3ccccc3Br)C2=O)c1OC | > 20 | 10.8 | 10.8 | 9.7 | > 50 | > 50 | > 50 | > 50 | > 50 | > 50 | 12.1
13 | COc1cccc(/C=C2\CCC/C(=C\c3cccc(Cl)c3Cl)C2=O)c1OC | > 20 | 19.3 | 18.1 | > 20 | > 50 | > 50 | > 50 | > 50 | > 50 | > 50 | 16.3
14 | COc1cccc(/C=C2\CCC/C(=C\c3ccc(Br)cc3)C2=O)c1OC | > 20 | 13.7 | 15.2 | 13.8 | > 50 | > 50 | > 50 | 21.4 | > 50 | > 50 | 11.1
15 | COc1cccc(/C=C2\CCC/C(=C\c3ccc(OC)c(OC)c3)C2=O)c1 | 6.7 | 4.6 | 4.2 | 4.6 | > 50 | > 50 | > 50 | 11.6 | > 50 | > 50 | 3.7
16 | COc1ccc(/C=C2\CCC/C(=C\c3ccc(OC)c(OC)c3)C2=O)c(OC)c1 | > 20 | 17.1 | > 20 | 15.6 | > 50 | > 50 | > 50 | > 50 | > 50 | > 50 | > 20
17 | COc1ccc(/C=C2\CCC/C(=C\c3ccc(Cl)c(Cl)c3)C2=O)cc1OC | 6.9 | 3.1 | 3.4 | 4.4 | > 50 | > 50 | > 50 | 10.1 | > 50 | > 50 | 4
18 | COc1cccc(/C=C2\CCC/C(=C\c3cccc(Cl)c3)C2=O)c1OC | > 20 | 10.3 | 11.3 | 12 | > 50 | > 50 | > 50 | 21.4 | > 50 | > 50 | 9.1
19 | COc1ccc(/C=C2\CCC/C(=C\c3cccc(Cl)c3Cl)C2=O)cc1OC | > 20 | 8.8 | 10.4 | 14.3 | > 50 | > 50 | > 50 | 18.5 | > 50 | > 50 | 10.8
20 | COc1cccc(/C=C2\CCC/C(=C\c3cc(Cl)cc(Cl)c3)C2=O)c1OC | 12.5 | 6.1 | 7.5 | 4.3 | > 50 | > 50 | > 50 | 21.6 | > 50 | > 50 | 5.5
